From ChEMBL document CHEMBL4425094, “Novel Benzo[a]quinolizidine Analogs Induce Cancer Cell Death through Paraptosis and Apoptosis” (J Med Chem, 2016) come the findings set out here.

The subject of data set [1] is PC-3. Kind of data set: Cytotoxicity in human PC3 cells assessed as reduction in cell viability after 24 hrs in presence of AcT-D by MTT assay. Format: functional, cell-based. The essentials: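 PC3 cells pretreated with 10 μM actinomycin D or 5 μM cycloheximide, then treated with compound for 24 h. Viability by MTT at 570 nm. Vacuolation imaged by phase-contrast microscopy.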
(In general: Formazan colour is commonly taken as a measure of viable cells.)

The next data set has as its system RWPE-1. Nature of the data set: Cytotoxicity against human RWPE1 cells assessed as cell growth inhibition after 24 hrs by MTT assay. Format: cell-based. As to conditions: RWPE-1, 24 h. The essentials: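 Cells seeded 24 h in RPMI 1640 + 10% FBS. RWPE-1 was kept in K-SFM with bovine pituitary extract and EGF. Cells then exposed to compounds for 24 h at 37 °C, 5% CO2, with DMSO vehicle and docetaxel as positive control. MTT added for 4 h, absorbance read at 570 nm. Triplicate runs, IC50 reported as mean of three experiments.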

Data set [2] has as its system PC-3. Nature of the data set: Induction of ER stress in human PC3 cells assessed as GRP78 upregulation incubated for 22 hrs after ER stress inhibitor 4-PBA exposure for 2 hrs by Western blot analysis. The data set is classed as functional, cell-based. In short, it runs like this:
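PC3 cells pretreated 2 h with 4-PBA (100 μM), then compound added for a further 22 h. Viability measured by MTT. GRP78 assessed by Western blot, along with XBP1 mRNA splicing analysis. Morphology by phase contrast.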
On the technique in general: A western blot detects proteins with antibodies after separation by electrophoresis.

Data set [3] has as its system PC-3. Kind of data set: Induction of apoptosis in human PC3 cells assessed as necrotic cells at 1 uM after 24 hrs by Annexin V-FITC/propidium iodide based flow cytometric analysis (reference value: 1.1 %). The data set is classed as functional. The essentials:
(§1)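 PC3 cells exposed to 0.5, 1 or 2 μM for 24 h, then stained with Annexin V-FITC and PI and analyzed by FACSCalibur flow cytometry. Populations assigned as necrotic (Annexin V−/PI+), late apoptotic (double positive), normal (Annexin V−/PI−) and early apoptotic (Annexin V+/PI−). DMSO vehicle control.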

Data set [4] concerns PC-3. Kind of data set: Induction of apoptosis in human in human PC3 cells assessed as reduction in cell viability in presence of pan-caspase inhibitor Z-VAD-fmk by MTT assay. Format: functional, cell-based. In short, it runs like this:
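PC3 cells pretreated with Z-VAD-fmk (10 μM) or Ac-DEVD-CHO (50 μM) before compound exposure. Viability read by MTT at 570 nm. Significance tested against control by Student's t test.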

The subject of data set [5] is PC-3. Nature of the data set: Induction of morphological changes in human PC3 cells incubated for 22 hrs after ER stress inhibitor 4-PBA exposure for 2 hrs by phase-contrast microscopic analysis. Format: functional, cell-based. The essentials: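 PC3 cells pretreated 2 h with 100 μM 4-PBA (ER stress inhibitor), then exposed to agent for a further 22 h. Morphology by phase-contrast microscopy; viability by MTT in parallel.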

The test system of data set [6] is PC-3. Nature of the data set: Induction of vacuolization in human PC3 cells in presence of CHX after 24 hrs by phase-contrast microscopic analysis. Format: functional, cell-based. The essentials:
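PC3 cells pretreated with 10 μM actinomycin D or 5 μM cycloheximide, then treated with agent for 24 h. Vacuolization imaged by phase-contrast microscopy; viability by MTT.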

The test system of data set [7] is PC-3. Nature of the data set: Induction of cell cycle arrest in human PC3 cells assessed as accumulation in G0/G1 phase at 2 uM after 24 hrs by […]propidium iodide based flow cytometric analysis (reference value: 43.5 to 62.5 %). The data set is classed as functional.
Data set [8] concerns PC-3M. Nature of the data set: Antitumor activity against human PC3M-lluc-C6 cells xenografted in athymic Balb/c mouse assessed as tumor volume at 15 mg/kg, ip administered every 2 days for 18 days (reference value: 845.6 +/- 84.3 mm'3). Format: functional. (In general: In xenograft studies the graft and the host belong to different species.)
In data set [9] the test system is PC-3. Kind of data set: Induction of autophagy in human PC3 cells assessed as conversion of LC3B1 to LC3B2 after 24 hrs by Western blot analysis. The data set is classed as functional, cell-based. In short, it runs like this: (§2)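 PC3 cells in RPMI 1640 with 10% FBS, treated with compound for timed intervals. DMSO vehicle control. Lysis in RIPA buffer, 40 μg protein per lane on SDS-PAGE, transfer to nitrocellulose. Primary antibodies overnight at 4 °C, HRP-secondary 45 min, ECL detection. GAPDH or β-actin used as loading control.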

For data set [10], the system named is PC-3. Nature of the data set: Induction of autophagy in human PC3 cells assessed as increase in p62/SQSTM1 expression after 4 hrs by Western blot analysis. The data set is classed as functional, cell-based. The essentials:
as §2

The test system of data set [11] is PC-3. Nature of the data set: Induction of autophagy in human PC3 cells transfected with mRFP-GFP-LC3 assessed as pervacuolar distribution of LC3 at 1 uM after 8 hrs by fluorescence microscopic analysis. Format: functional, cell-based. In short, it runs like this: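 PC3 cells transfected with an mRFP-GFP-LC3 reporter plasmid, then treated 8 h with 1 μM test agent or 0.5 μM rapamycin (autophagy inducer). Imaged by confocal fluorescence microscopy: yellow puncta (overlapping red/green) scored as autophagosomes, red-only puncta as autolysosomes, since GFP is quenched in acidic lysosomes.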

Data set [12] has as its system PC-3M. Kind of data set: Antiproliferation activity against human PC3M-lluc-C6 cells xenografted in athymic Balb/c mouse assessed as decrease in cell viability at 15 mg/kg, ip administered every 2 days for 18 days by Ki-67 staining based microscopic analysis. Format: functional, organism-based. In short, it runs like this:
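Male BALB/c-nu mice, 6 weeks old, each given 5 × 10^6 PC3M-luc-C6 cells subcutaneously in the right anterior flank. At ~0.1 cm3 tumor, groups of n = 5 received 15 mg/kg i.p. every 2 days. Docetaxel 15 mg/kg was the positive control. Tumor tissue stained with H&E or anti-Ki67 (1:500) overnight at 4 °C, HRP/DAB, hematoxylin counterstain, examined by microscopy.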

The test system of data set [13] is PC-3. Nature of the data set: Induction of cytoplasmic vacuolation in human PC3 cells at 1 uM after 24 hrs by phase-contrast microscopic analysis. Format: functional, cell-based. In short, it runs like this: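 PC3 cells in RPMI 1640 with 10% FBS at 37 °C, 5% CO2, treated with 1 μM agent for 0−24 h; DMSO vehicle control. Vacuole appearance, size and number followed over time by phase-contrast microscopy at constant magnification.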

For data set [14], the system named is PC-3. Nature of the data set: Induction of apoptosis in human PC3 cells assessed as viable cells at 1 uM after 24 hrs by Annexin V-FITC/propidium iodide based flow cytometric analysis (reference value: 95.4 %). As to conditions: PC-3, 24 h, read-out: Activity. Format: functional. The essentials: as §1
Data set [15] relates to PC-3M. Kind of data set: Induction of paraptosis in human PC3M-lluc-C6 cells xenografted in athymic Balb/c mouse at 15 mg/kg, ip administered every 2 days for 18 days by H and E staining based method. The data set is classed as functional, organism-based. In short, it runs like this: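 Subcutaneous PC3M-luc-C6 xenografts (5 × 10^6 cells) were grown in 6-week male athymic BALB/c-nu mice. Groups of n = 5 received 15 mg/kg i.p. every 2 days from ~0.1 cm3 tumor volume, with a vehicle group. Excised tumor tissue was examined by H&E staining for vacuoles.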

The test system of data set [16] is PC-3. Nature of the data set: Growth inhibition of human PC3 cells at IC30 in presence of MG139 assessed as combination index by MTT assay. Format: functional. In short, it runs like this:
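PC3 cells incubated with increasing concentrations of compound combined with a second agent (bortezomib or partner compound). Viability determined, combination index calculated: CI < 1 synergism, = 1 additive, > 1 antagonism.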

Data set [17] can be described thus: Toxicity in athymic Balb/c mouse assessed as induction of mortality at 15 mg/kg, ip administered every 2 days for 18 days. The data set is classed as organism-based. As to conditions: in vivo. The essentials:
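Male athymic BALB/c-nu mice, 6 weeks old, bearing subcutaneous PC3M-luc-C6 xenografts (5 × 10^6 cells, right anterior flank) were grouped (n = 5) once tumours reached about 0.1 cm3. They received a 15 mg/kg suspension intraperitoneally every 2 days for 18 days, alongside placebo and docetaxel (15 mg/kg) groups. Body weight and deaths were recorded.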

Activity calls are given as the source filed them. The calls are words filed in the database; no cut-off is given here.

For orientation: IC50 means the concentration that inhibits the measured activity by half.

Turning to `Cc1cc(C)cc(COc2cc3c(cc2OCc2cc(C)cc(C)c2)[C@@H]2C[C@H](O)C[C@@H](C)N2CC3)c1` (racemic), the result in the data set with PC-3 [1], in the data set with PC-3 [2], with PC-3 [4], in the data set on PC-3 [5], with PC-3 [6] and in the data set on PC-3 [10] was inactive. Besides, the IC50 in the data set on RWPE-1 was 5.06 µM. Besides, the Activity with PC-3 [3] is recorded as 1.6%; with PC-3 [7] it was 80.2 - 81.4%; in the data set on PC-3M [8], 410.2 mm3; in [17] it was “Non-Toxic”. The outcome with PC-3 [9], in the data set with PC-3 [11], in the data set on PC-3 [13] and in the data set on PC-3M [15] was Active. In addition, the inhibition entry with PC-3M [12] was “Active”. In the data set on PC-3 [14], the viability at 1 µM came out at 90%. The CI in the data set with PC-3 [16] is 0.1 - 0.3.
